Screens deposited in PubChem by Broad Institute.
KDM4C inh: inhibitors of GASC-1 (KDM4C) histone demethylase, primary screen, biochemical, single concentration HTS | Lysine-specific demethylase 4C (Homo sapiens), Q9H3R0 | GST-KDM4C 2-372, H3K9me3 peptide, LANCE TR-FRET | inhibition, % at 12.5 µM | 96,000 compounds, 0.15% hits;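 active = mean replicate inhibition above about 25%, with at least 55% of replicates also reaching it, limit read from the data, passing the limit was not always enough; inconclusive = only one of those two conditions met; inactive = neither condition met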
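reagent = H3K9me3 peptide substrate, Fe(II), 2-oxoglutarate | system = GST-tagged GASC-1 (JMJD2C) catalytic fragment, aa 2-372 | amount = enzyme final amount 10 nM | read-out = Fall in 671/618 emission ratio as inhibition | medium = HEPES buffer, pH 7.5, plus ascorbate | schedule = 30 min reaction, 60 min detection, RT | measured by = LANCE TR-FRET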
IDH1 mut inh: inhibitors of IDH1 R132H reductase, primary screen, biochemical, plate reader, single point; Isocitrate dehydrogenase [NADP] cytoplasmic (Homo sapiens), O75874; diaphorase/resazurin fluorescence, 60 min; inhibition, % at 10 µM; 70,000 compounds, 0.18% hits; in the data active = inhibition above about 34%; inconclusive = no clear call, values can overlap the other calls; inactive = below about 11%
Target sequence (O75874 whole entry R132H): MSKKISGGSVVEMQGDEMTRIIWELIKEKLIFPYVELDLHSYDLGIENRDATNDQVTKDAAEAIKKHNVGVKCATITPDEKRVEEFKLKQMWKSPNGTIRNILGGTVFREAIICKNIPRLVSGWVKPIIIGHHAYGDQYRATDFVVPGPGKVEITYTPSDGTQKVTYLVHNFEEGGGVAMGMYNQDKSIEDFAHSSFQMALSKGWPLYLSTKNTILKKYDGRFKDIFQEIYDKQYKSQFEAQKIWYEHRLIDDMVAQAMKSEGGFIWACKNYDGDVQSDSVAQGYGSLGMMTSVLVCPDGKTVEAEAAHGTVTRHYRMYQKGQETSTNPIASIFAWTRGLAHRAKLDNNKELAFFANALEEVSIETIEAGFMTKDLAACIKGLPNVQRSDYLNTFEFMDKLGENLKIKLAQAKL
T cruzi growth-1: T. cruzi intracellular proliferation inhibitors, primary screen, cell-based, beta-gal Tulahuen parasites, NIH3T3 host, luminescence | inhibition, % at 8.34 µM | AID 624255, 2012 | T. cruzi beta-gal in NIH3T3, GalScreen luminescence, 90 h | 77,000 compounds, 5.9% hits;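 active = mean inhibition above about 93%, with at least 55% of replicates each passing it, limit read from the data, passing the limit was not always enough; inconclusive = only one of those two conditions holds; inactive = neither condition holds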
T cruzi growth-2: T. cruzi intracellular proliferation inhibitors, confirmation, cell-based, NIH3T3 host, beta-gal parasite, luminescence, cherry-pick. shares compounds with T cruzi growth-1. T. cruzi beta-gal in NIH3T3, GalScreen luminescence, 90 h. inhibition, % at 8.35 µM. 5,600 compounds, 72% hits. AID 651739, 2012;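 active = mean replicate inhibition above about 95% and at least 55% of replicates individually reaching it, limit read from the data; inconclusive = only one of the two criteria is met; inactive = neither criterion is met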
T cruzi growth-3: inhibitors of intracellular T. cruzi replication, confirmation, NIH3T3 host cells, beta-gal parasites, cherry-pick, set 2 | shares compounds with T cruzi growth-1 | T. cruzi beta-gal in NIH3T3, GalScreen luminescence, 90 h | inhibition, % at 2.09 µM | 5,600 compounds, 21% hits;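 active = mean inhibition above about 95%, with at least 55% of replicates also reaching it, limit read from the data; inconclusive = meets just one of the two conditions; inactive = meets neither condition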
NIH3T3 tox: cytotoxicity in mouse NIH/3T3 fibroblasts, confirmation, cytotoxicity control for T. cruzi proliferation inhibitor project, cell-based, cherry-pick, single point. shares compounds with T cruzi growth-1. NIH/3T3 viability, CellTiter-Glo ATP luminescence, 90 h. cytotoxicity (signal decrease), % at 8.35 µM. 5,600 compounds, 14% hits. AID 651742, 2012;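 active = mean signal decrease across replicates above about 35% based on untreated-well scatter, with enough replicates individually passing, limit read from the data; inconclusive = no rule stated though some were filed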
3T3 cytotox 2: NIH/3T3 fibroblast cytotoxicity, confirmation, cytotoxicity control, cell-based, cherry-pick, single point, set 2. shares compounds with T cruzi growth-1. NIH/3T3 viability, CellTiter-Glo ATP luminescence, 90 h. inhibition, % at 24.9 µM. 5,600 compounds, 56% hits;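 active = mean loss of cell viability signal at or above a set limit, and enough replicates individually reaching it; inconclusive = meets only the mean limit or only the replicate share; inactive = meets neither condition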
A number is an active result; ! = not active in a repeat. This is one part of a sample in which hits are shown more often than they occur.

How did C[C@@H]1CN([C@@H](C)CO)C(=O)c2cc(NC(=O)Nc3ccccc3)ccc2O[C@@H](C)CCCCO[C@@H]1CN(C)S(=O)(=O)c1ccccc1 do in these assays?
KDM4C inh: inactive; IDH1 mut inh: inactive; T cruzi growth-1: inactive

What do the screens show for `COc1ccccc1CNC(=O)C[C@@H]1C[C@@H]2c3cc(NS(C)(=O)=O)ccc3O[C@@H]2[C@@H](CO)O1`?
KDM4C inh: inactive; IDH1 mut inh: inactive; T cruzi growth-1: inactive

What do the screens show for `CO[C@H](CN(C)C(=O)Nc1ccc(Cl)cc1)[C@H](C)CN(Cc1ccccc1Cl)[C@@H](C)CO`?
KDM4C inh: inactive; IDH1 mut inh: inactive; T cruzi growth-1: 114; T cruzi growth-2: 103; T cruzi growth-3: 99; NIH3T3 tox: 42; 3T3 cytotox 2: 49

What do the screens show for `O=C(C[C@@H]1CC[C@H]2[C@@H](COC[C@@H](O)CN2S(=O)(=O)c2ccc(Cl)cc2)O1)NCCN1CCCC1`?
KDM4C inh: inactive; T cruzi growth-1: inactive

How did CCC(=O)N1C[C@H](C)[C@H](OC)CN(C)C(=O)c2ccc(NC(=O)c3ccc(F)cc3)cc2OC[C@H]1C do in these assays?
KDM4C inh: inactive; IDH1 mut inh: inactive; T cruzi growth-1: inactive

Results for Cc1sc2ncn(CC(=O)Nc3ccc(F)c(Cl)c3)c(=O)c2c1C ?
IDH1 mut inh: inactive

What do the screens show for `O=S(=O)(c1ccccc1)N1CCCCN2[C@H](CO)[C@H](c3ccc(-c4ccccc4F)cc3)[C@H]2C1`?
KDM4C inh: inactive; T cruzi growth-1: inactive

How did COCC(=O)N1CC[C@@H]2[C@H]1c1cc(C#Cc3ccc(OC)cc3)ccc1N[C@@H]2CO do in these assays?
KDM4C inh: inactive; T cruzi growth-1: inactive

Results for C[C@@H]1CN([C@@H](C)CO)C(=O)c2cc(C#Cc3ccccc3)cnc2O[C@@H]1CN(C)S(=O)(=O)c1ccccc1F ?
T cruzi growth-1: inactive

What do the screens show for `Cc1ccc(S(=O)(=O)Nc2ccc3c(c2)C(=O)N([C@H](C)CO)C[C@@H](C)[C@@H](CN(C)S(=O)(=O)c2ccccc2)OCCCC[C@@H](C)O3)cc1`?
KDM4C inh: inactive; IDH1 mut inh: inactive

Results for C[C@H](CO)N1C[C@H](C)[C@H](CN(C)C(=O)NC2CCCCC2)OCCCC[C@H](C)Oc2ccc(NS(=O)(=O)c3ccccc3)cc2C1=O ?
KDM4C inh: inactive; T cruzi growth-1: 93.6; T cruzi growth-2: inconclusive; T cruzi growth-3: inactive; NIH3T3 tox: inactive; 3T3 cytotox 2: inactive

What do the screens show for `COc1ccc(S(=O)(=O)Nc2ccc3c(c2)C(=O)N([C@H](C)CO)C[C@@H](C)[C@H](CN(C)S(=O)(=O)c2ccc(C)cc2)OCCCC[C@@H](C)O3)cc1`?
KDM4C inh: inactive; IDH1 mut inh: inactive

How did CCC(=O)N1CCCCN2[C@H](CO)[C@@H](c3ccc(/C=C/c4ccccc4)cc3)[C@@H]2C1 do in these assays?
KDM4C inh: inactive; T cruzi growth-1: inactive

Results for C[C@@H]1CN([C@H](C)CO)S(=O)(=O)c2ccc(C3=CCCCC3)cc2O[C@H]1CN(C)C(=O)C1CCCCC1 ?
KDM4C inh: inactive; T cruzi growth-1: 109; T cruzi growth-2: 105; T cruzi growth-3: inactive; NIH3T3 tox: inactive; 3T3 cytotox 2: 105

How did CN(C)C(=O)C[C@H]1C[C@@H]2c3cc(NS(=O)(=O)c4ccc(F)cc4)ccc3O[C@@H]2[C@H](CO)O1 do in these assays?
KDM4C inh: inactive; IDH1 mut inh: inactive; T cruzi growth-1: inactive

What do the screens show for `C[C@H](CO)N1C[C@H](C)[C@@H](CN(C)Cc2ccc(C(=O)Nc3ccccc3N)cc2)Oc2c(NC(=O)Nc3ccc4c(c3)OCO4)cccc2C1=O`?
KDM4C inh: inactive; T cruzi growth-1: 107; T cruzi growth-2: 103; T cruzi growth-3: inactive; NIH3T3 tox: inactive; 3T3 cytotox 2: 54

How did CN(C)CC(=O)N[C@H]1CC[C@H](CC(=O)O)O[C@@H]1CO do in these assays?
KDM4C inh: inactive

Results for O=C(c1cccc(F)c1)N1CCCCN2[C@@H](CO)[C@@H](c3ccc(-c4ccncc4)cc3)[C@@H]2C1 ?
KDM4C inh: inactive; T cruzi growth-1: inactive

How did C[C@H](CO)N1C[C@H](C)[C@@H](CN(C)S(=O)(=O)c2cn(C)cn2)Oc2cc(C#Cc3ccccc3)ccc2S1(=O)=O do in these assays?
KDM4C inh: inactive; IDH1 mut inh: inactive; T cruzi growth-1: 105; T cruzi growth-2: 106; T cruzi growth-3: inactive; NIH3T3 tox: inactive; 3T3 cytotox 2: 50

What do the screens show for `COc1ccc(S(=O)(=O)N(C)C[C@H]2Oc3c(NC(=O)Nc4cccc5ccccc45)cccc3C(=O)N([C@H](C)CO)C[C@H]2C)cc1`?
KDM4C inh: inactive; IDH1 mut inh: inactive; T cruzi growth-1: 128; T cruzi growth-2: inactive; T cruzi growth-3: inactive; NIH3T3 tox: inactive; 3T3 cytotox 2: 29

What do the screens show for `C[C@H](CO)N1C[C@H](C)[C@H](CN(C)S(=O)(=O)c2cccc(F)c2)Oc2ncc(C#CC3CCCC3)cc2C1=O`?
KDM4C inh: inactive; IDH1 mut inh: inactive; T cruzi growth-1: inactive

How did COc1ccc(-c2cc(=O)c3cc(OCC(=O)Nc4ccc(C)cc4C)ccc3o2)cc1 do in these assays?
IDH1 mut inh: inactive

How did C[C@@H]1CN([C@@H](C)CO)C(=O)c2cc(C#Cc3ccccn3)cnc2O[C@H]1CN(C)Cc1ccncc1 do in these assays?
KDM4C inh: inactive; IDH1 mut inh: inactive; T cruzi growth-1: inconclusive; T cruzi growth-2: 108; T cruzi growth-3: inactive; NIH3T3 tox: inactive; 3T3 cytotox 2: inactive

What do the screens show for `CO[C@@H]1CN(C)C(=O)c2ccc(NS(=O)(=O)c3cccc(F)c3)cc2OC[C@H](C)N(Cc2cc(F)ccc2F)C[C@@H]1C`?
KDM4C inh: inactive; IDH1 mut inh: inactive
